# Results from ChEMBL document CHEMBL1649340, “Sesquiterpene coumarins from Ferula gumosa” (J Nat Prod, 2010).
# Active and inactive are the calls of the source. No cut-off for these calls is given here.
# Tests used:
# Type in all cases: functional, cell-based
# U-937 = assay: Cytotoxicity against human U937 cells after 48 hrs by MTT assay
# Summary of the method: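 U937 cells were grown in RPMI with 2 mM L-glutamine, 10% FBS and 1% pen/strep, for no more than 10 passages. 3 × 10^3 cells per well were plated and incubated overnight at 37 °C in 5% CO2, then exposed to serial dilutions (1-50 µM) for 48 h. MTT (5 mg/mL stock) was added for 3 h, followed by lysis in 50% DMF/20% SDS at pH 4.5. OD was read at 620 nm, and viability was expressed against 0.1% DMSO controls.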
# A549 = assay: Cytotoxicity against human A549 cells after 48 hrs by MTT assay
# Summary of the method: (§1)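 Adherent lines from ATCC, grown in DMEM with 2 mM L-glutamine, 10% heat-inactivated FBS and 1% pen/strep, used for up to 10 passages. 3 × 10^3 cells were seeded per well and left overnight at 37 °C in 5% CO2. Serial dilutions (1-50 µM) were added for 48 h. MTT (5 mg/mL stock) was added for 3 h, then solubilised in 50% DMF/20% SDS at pH 4.5. OD was read at 620 nm, with viability given as % of 0.1% DMSO controls.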
# SAOS-2 = assay: Cytotoxicity against human Saos2 cells after 48 hrs by MTT assay; summary of the method: as §1
# [1] = (§2) Cytotoxicity against human FRO cells after 48 hrs by MTT assay; summary of the method: as §1
# M14 = assay: Cytotoxicity against human M14 cells after 48 hrs by MTT assay; summary of the method: as §1
# MCF7 = assay: Cytotoxicity against human MCF7 cells after 48 hrs by MTT assay; summary of the method: as §1
# T98G = assay: Cytotoxicity against human T98G cells after 48 hrs by MTT assay; summary of the method: as §1
# FRO = assay: as §2; summary of the method: as §1
Compound,"IC50 (U-937; U-937, 48 h) [µM]","IC50 (A549; A549, 48 h) [µM]","IC50 (SAOS-2; SAOS-2, 48 h) [µM]",IC50 [1] [µM],"IC50 (M14; M14, 48 h) [µM]","IC50 (MCF7; MCF7, 48 h) [µM]",IC50 (T98G) [µM],Activity (U-937),Activity (A549),Activity (SAOS-2),Activity (FRO),Activity (M14),Activity (MCF7),Activity (T98G)
CC1=CC[C@@H]2C(C)(C)[C@H](O)CC[C@@]2(C)[C@@H]1COc1ccc2ccc(=O)oc2c1 [FESELOL],8,> 10,> 10,> 10,> 10,> 10,> 10,–,–,–,–,–,–,–
C=C1C[C@@H](O[C@@H]2O[C@H](CO)[C@@H](O)[C@H](O)[C@H]2O)[C@@H]2C(C)(C)[C@@H](O)CC[C@@]2(C)[C@@H]1COc1ccc2ccc(=O)oc2c1,–,–,–,–,–,–,–,inactive,inactive,inactive,inactive,inactive,inactive,inactive
C=C1C[C@@H](O[C@@H]2O[C@H](CO[C@@H]3OC[C@](O)(CO)[C@H]3O)[C@@H](O)[C@H](O)[C@H]2O)[C@@H]2C(C)(C)[C@H](O)CC[C@@]2(C)[C@@H]1COc1ccc2ccc(=O)oc2c1,–,–,–,–,–,–,–,inactive,inactive,inactive,inactive,inactive,inactive,inactive
CC1(C)[C@H](O)CC[C@]2(C)[C@@H]1C=C[C@](C)(O)[C@H]2COc1ccc2ccc(=O)oc2c1,–,–,–,–,–,–,–,inactive,inactive,inactive,inactive,inactive,inactive,inactive
C=C1C[C@@H](O[C@@H]2O[C@H](CO)[C@@H](O)[C@H](O)[C@H]2O)[C@@H]2C(C)(C)[C@H](O)CC[C@@]2(C)[C@@H]1COc1ccc2ccc(=O)oc2c1,–,–,–,–,–,–,–,inactive,inactive,inactive,inactive,inactive,inactive,inactive
